Here are results for ten molecules from ChEMBL document CHEMBL1138656, “Design, synthesis, and evaluation of sugar amino acid based inhibitors of protein prenyl transferases PFT and PGGT-1” (J Med Chem, 2004).

The structures appear in SMILES notation.

Assay [1] deals with Protein farnesyltransferase (Homo sapiens, UniProt P49354+P49356). Briefly: Inhibition of [3H]FPP incorporation by Protein Farnesyltransferase. It counts as protein-complex assay. In short, it runs like this:
(§1)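 Cell-free prenyltransferase assay measuring inhibition of enzyme-catalysed incorporation of tritiated prenyl donor: [3H]FPP for PFT, the corresponding tritiated geranylgeranyl donor for PGGT-1. The buffer was Tris, pH 7.4, with dithiothreitol, which removes the cysteine S-tert-butyl group. Each determination used five compound concentrations. The IC50 came from a fitted concentration–inhibition curve and is the mean of three determinations.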

Assay [2] addresses Geranylgeranyl transferase type I (Homo sapiens, UniProt P49354+P53609). Briefly: Inhibition of [3H]GGPP incorporation by Protein Geranylgeranyl transferase type I. Type of assay: protein-complex assay. The essentials: as §1

For the molecule `CC[C@H](C)[C@H](NC(=O)[C@@H](NC(=O)[C@@H](N)CS)C(C)C)C(=O)N[C@@H](CCSC)C(=O)O`, the IC50 (as a rule, the midpoint of a concentration-inhibition curve) in assay [1] turned out to be 0.42 µM.

`C=C(N[C@@H](CC(C)C)C(=O)O)[C@H]1O[C@@H](CNC(=O)[C@@H](N)CSSC(C)(C)C)CCC1O` (some centres undefined): the results for the IC50 in assay [1] and in assay [2] were more than 1000 µM and 261 µM, respectively.

With `CC(C)C[C@H](NC(=O)[C@H]1O[C@@H](CNC(=O)[C@@H](N)CSSC(C)(C)C)CC[C@@H]1OCc1ccccc1)C(=O)O`, the IC50 was 57 µM in assay [1] and 14 µM in assay [2].

Turning to `CC(C)C[C@H](NC(=O)[C@H]1O[C@H](CNC(=O)[C@@H](N)CSSC(C)(C)C)CC[C@@H]1OCc1ccccc1)C(=O)O`, the results for the IC50 in assay [1] and in assay [2] were 321 µM and 206 µM, respectively.

`CSCC[C@H](NC(=O)[C@H]1O[C@H](CNC(=O)[C@@H](N)CSSC(C)(C)C)CC[C@@H]1OCc1ccccc1)C(=O)O`: the IC50 in assay [1] was 42 µM; in assay [2], 48 µM.

As for `CSCC[C@H](NC(=O)[C@H]1O[C@@H](CNC(=O)[C@@H](N)CSSC(C)(C)C)CC[C@@H]1OCc1ccccc1)C(=O)O`, the 50% inhibitory concentration (IC50) in assay [1] is 0.25 µM; in assay [2] it was more than 1000 µM.

Take `C=C(N[C@@H](CCSC)C(=O)O)[C@H]1O[C@H](CNC(=O)[C@@H](N)CSSC(C)(C)C)CC[C@@H]1OCc1ccccc1`: the values for the IC50 in assay [1] and in assay [2] were approximately 1000 µM and 311 µM, respectively.

`C[S+]([O-])CC[C@H](NC(=O)[C@H]1O[C@@H](CNC(=O)[C@@H](N)CSSC(C)(C)C)CC[C@@H]1OCc1ccccc1)C(=O)O` (some centres undefined): the IC50 in assay [1] was 2.2 µM; in assay [2] it was more than 1000 µM.

Take `C[S+]([O-])CC[C@H](NC(=O)[C@H]1O[C@H](CNC(=O)[C@@H](N)CSSC(C)(C)C)CC[C@@H]1OCc1ccccc1)C(=O)O` (some centres undefined): the IC50 is 91 µM in assay [1] and 521 µM in assay [2].

`C=C(N[C@@H](CCSC)C(=O)O)[C@H]1O[C@@H](CNC(=O)[C@@H](N)CSSC(C)(C)C)CC[C@@H]1OCc1ccccc1`: the figures for the IC50 in assay [1] and in assay [2] were more than 1000 µM and 500 µM, respectively.
